TRPC6 inh = blocks the mouse TRPC6 cation channel; Q61143; HEK293-TRPC6, membrane potential dye, ACh-evoked depolarization; active compounds read low; B-score at 10 µM; hit rate 1.1% among 310,000; AID 2553;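 active = B-score under library mean minus 3 SD, initial fluorescence not abnormally high, positive integrated signal ratio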;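 also: B-score derived from integrated fluorescence ratio over the kinetic read; more negative B-score means stronger inhibition of depolarization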
TRPC4 block = blocks the mouse TRPC4 cation channel | Q9QUQ5 | HEK293 TRPC4beta/mu-opioid, DAMGO-evoked Fluo4 calcium flux; active compounds read low | B-score at 10 µM | hit rate 0.39% among 300,000 | AID 2247;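 active = B-score over 3 SD under the library average, no early fluorescence shift, positive overall ratio signal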
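Assay system: HEK293 cells with stable TRPC4beta plus mu-opioid receptor expression; Probe or stimulus: DAMGO in two steps, submaximal then maximal; Dosing: single-point compound dosing; Measured by: Fluo4 calcium-dye fluorescence, kinetic read; Read-out basis: B score from integrated Fluo4 fluorescence ratio.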
TRPC4 PAM = allosteric potentiators of mouse TRPC4 channel; AID 2227; hit rate 0.42% among 310,000; Q9QUQ5; HEK293 TRPC4beta/mu-opioid, DAMGO EC20, Fluo-4 Ca2+ flux; active compounds read high; B-score at 10 µM;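 active = B-score of calcium response area above 5 SD of library B-scores, with initial fluorescence ratio within 5 SD of library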;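 also: B-score of integrated fluorescence ratio over time as area under calcium response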
TRPC6 act = mouse TRPC6 channel activation; hit rate 0.13% among 310,000; B-score at 10 µM; Q61143; HEK293-TRPC6 membrane potential dye fluorescence; active compounds read high; AID 2550;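 active = B-score of the integrated fluorescence ratio above library mean plus 3 SD, and starting fluorescence ratio within library mean plus 5 SD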;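 also: higher score means more depolarization so channel activation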
TRPC4 agonist = TRPC4 (mouse) channel activation; HEK293 TRPC4beta/mu-opioid, Fluo4 calcium fluorescence; active compounds read high; B-score at 10 µM; hit rate 0.49% among 310,000;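 active = B-score above 5 SD of library B-scores, and initial fluorescence ratio not above library mean plus 5 SD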;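 also: positive B-score marks a calcium rise read as TRPC4 activation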
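System: HEK293 cells stably co-expressing mouse TRPC4beta and mu-opioid receptor; Schedule: Fluo4 dye loading 45 min at room temperature, 110 s recording; Detection: Fluo4 fluorescence, kinetic; Evaluation: B-scored integrated calcium fluorescence ratio; Controls: buffer (low) and maximal DAMGO (high).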
TRPC4 spec 2 = second selectivity test of TRPC6 inhibitors: effect on mouse TRPC4 | shares compounds with TRPC6 inh | HEK293 TRPC4/MOR, membrane potential dye fluorescence; channel activated by saturating DAMGO dose | inhibition, % at 10 µM | hit rate 42% among 920;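 active = compounds whose fluorescence signal differed from control wells by over 3 SD, either direction, in both duplicate plates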
TRPC4 spec = mouse TRPC4 off-target activity of TRPC6 inhibitors | shares compounds with TRPC6 inh | HEK293 TRPC4/mu-opioid, membrane potential fluorescence | activity change, negative = inhibition, % at 10 µM | hit rate 61% among 920;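 active = rise or fall in signal beyond 3 SD of buffer-only wells in both replicate plates, either sign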;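 also: integrated kinetic ratio of fluorescence range over baseline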
HEK293 MPD ctr 2-1 = second check of TRPC6 inhibitor effects in parental HEK293 cells; hit rate 31% among 920; shares compounds with TRPC6 inh; signal change vs control, % at 10 µM; parental HEK293 membrane potential dye fluorescence; maximal acetylcholine challenge after compound addition;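 active = membrane potential signal moving either way by over 3 SD of the maximum-effect control, in both duplicate plates, meaning non-specific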
HEK293 MPD ctr-1 = counter-screen for TRPC6 inhibitors: effect in parental HEK293 cells. shares compounds with TRPC6 inh. parental HEK293 membrane potential dye fluorescence. membrane potential signal change, % at 10 µM. hit rate 60% among 920;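 active = membrane potential signal shifting up or down by more than 3 SD of buffer-only wells, on both duplicate plates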
HEK293 MPD ctr-2 = counter-screen for TRPC6 modulators: effect in parental HEK293 cells | membrane potential dye fluorescence | shares compounds with TRPC6 inh | membrane potential signal change, % at 10 µM | hit rate 51% among 2,400;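 active = membrane potential signal moves up or down beyond 5 SD from buffer-only wells, on both duplicate plates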
HEK293 MPD ctr 2-2 = second check of TRPC6 modulator effects in parental HEK293 cells | shares compounds with TRPC6 inh | membrane potential dye fluorescence; after compound, maximal acetylcholine stimulation | inhibition, % at 10 µM | hit rate 14% among 2,400 | AID 488926;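 active = membrane potential signal drops by more than 5 SD from the mean control signal, in both duplicate plates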;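 also: plate controls were acetylcholine ECmax control wells for no effect and buffer only wells for full effect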
TRPC4/MOR mod = selectivity of TRPC6 modulators against mouse TRPC4; hit rate 69% among 2,400; percent change from control (negative = decrease, positive = increase), % at 10 µM; shares compounds with TRPC6 inh; HEK293 TRPC4/mu-opioid, membrane potential fluorescence; AID 488927;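 active = membrane potential signal moved up or down beyond 5 SD of buffer control wells, in both duplicate plates, actives on both sides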;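 also: plate controls were assay buffer wells for no effect and DAMGO maximal-effect wells for full effect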
TRPC4/MOR inh 2 = mouse TRPC4 off-target activity of TRPC6 modulators, second screen; inhibition, % at 10 µM; HEK293 TRPC4/mu-opioid, membrane potential dye fluorescence; stimulated with maximal-effect DAMGO; shares compounds with TRPC6 inh; AID 488928; hit rate 55% among 2,400;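 active = drop in membrane potential signal beyond 5 SD of the control wells in both duplicate plates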;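 also: TRPC4 counter screen for TRPC6 hits run under conditions tuned for TRPC6 not TRPC4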
TRPC6 inh conf = mouse TRPC6 inhibitor confirmation. inhibition, % at 10 µM. AID 488960. HEK293-TRPC6, membrane potential dye, ACh-evoked depolarization. shares compounds with TRPC6 inh. hit rate 43% among 3,300;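 active = fluorescence ratio falls more than 5 SD below the full-stimulation control mean, in both duplicate runs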;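 also: integrated fluorescence ratio of peak minus minimum over baseline after agonist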
TRPC6 act conf = mouse TRPC6 activator confirmation | HEK293-TRPC6 membrane potential dye fluorescence, FDSS | shares compounds with TRPC6 inh | hit rate 11% among 2,800 | activation, % at 10 µM;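 active = ratio signal rise beyond 5 SD above unstimulated control wells' mean, seen in both duplicate runs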;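 also: plate controls were buffer EC0 wells for no effect and acetylcholine ECmax response for full effect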
The depositor's hits bear a star; i = inactive; nt = no result shown. A selection: hits, their analogues and other compounds. The true share with any hit is near 2.3%.

SMILES	TRPC6 inh	TRPC4 block	TRPC4 PAM	TRPC6 act	TRPC4 agonist	HEK293 MPD ctr-2	HEK293 MPD ctr 2-2	TRPC4/MOR mod	TRPC4/MOR inh 2	TRPC6 inh conf	TRPC6 act conf	others
CC(C)n1c(=NC(=O)c2ccco2)c(C#N)cc2c(=O)n3ccccc3cc21	-6.1*	i	i	i	i	-86%*	i	-24%*	i	i	i
Cc1ccc(-c2nc3ccccn3c2NCc2ccc3c(c2)OCO3)cc1	-5.5*	i	i	i	i	i	i	-19%*	69%*	44%*	i
O=C(Oc1ccccc1Cl)c1ccc2c(=O)n3c(nc2c1)CCC3	-5.4*	i	i	i	i	i	i	i	i	i	i
COc1cccc2sc(N(CCN(C)C)C(=O)c3ccc(S(=O)(=O)N4CCCC4)cc3)nc12	i	i	i	i	i	nt	nt	nt	nt	nt	nt
Cc1c(C)n(C)c2ccc(C(=O)N3CCN(c4ccccc4)CC3)cc12	-7.2*	i	i	i	i	i	i	i	i	40%*	i
O=C(Nc1ccc(C2=NCCN2)cc1)c1ccc(C(=O)Nc2ccc(C3=NCCN3)cc2)c(Cl)c1	i	i	i	16*	i	307%*	i	54%*	i	i	154%*
CN1CCN(c2ccccc2NC(=O)c2ccc(N3CCCCC3)c([N+](=O)[O-])c2)CC1	-6.2*	i	i	i	i	-121%*	i	-31%*	76%*	44%*	i
N#Cc1c(N2CCCC(O)C2)nc(N)c2c(N)nc3c(c12)CC(=O)N3C12CC3CC(CC(C3)C1)C2 (stereo unspecified)	-6.1*	i	i	i	i	i	i	i	i	i	i
COC(=O)c1cc(OC)c(OC)cc1N1C(=O)CC(C)(C)CC1=O	i	i	i	i	i	nt	nt	nt	nt	nt	nt
COc1cccc(Cn2cc(C)cc(NC(=O)NCc3ccccc3)c2=O)c1	i	i	i	i	i	nt	nt	nt	nt	nt	nt
COc1cc(CN2CCN(C(=O)CC(C)C)CC2)c([N+](=O)[O-])cc1OC	i	i	i	i	i	nt	nt	nt	nt	nt	nt
CCCCOc1ccc(Br)cc1CSC(=N)N	-6.9*	i	i	i	i	nt	nt	nt	nt	76%*	i	TRPC4 spec 2=18%*;TRPC4 spec=4.3%*;HEK293 MPD ctr 2-1=i;HEK293 MPD ctr-1=6.7%*
O=C(CCNC(=O)c1ccccc1Cl)NCCc1ccc(C(F)(F)F)cc1	i	i	i	i	i	nt	nt	nt	nt	nt	nt
CC1CCN(S(=O)(=O)c2cnc(Cl)c(Br)c2)CC1	-5.3*	i	i	i	i	i	i	i	i	68%*	nt
O=C(c1cccc(S(=O)(=O)N2CCCCCC2)c1)N1CCN(c2ccccc2)CC1	-5.2*	i	i	i	i	106%*	i	19%*	i	i	nt
O=C(NCCOc1ccccc1)C1CCC(=O)N(CCN2CCOCC2)C1 (stereo unspecified)	i	i	i	i	i	nt	nt	nt	nt	nt	nt
CCOC(=O)c1cnc2ccc(OCC)cc2c1NCCCN1CCOCC1	-6.1*	i	i	i	i	i	80%*	21%*	34%*	42%*	i
COc1cccc(CC2(CO)CCN(Cc3cnc(N4CCOCC4)s3)CC2)c1	i	i	i	i	i	nt	nt	nt	nt	nt	nt
COc1ccc2[nH]c(=O)c(CN(C(C)=O)C3CCCCC3)cc2c1	i	i	i	i	i	nt	nt	nt	nt	nt	nt
CCN(CC)C(=O)COCc1cc(-c2ccc3c(c2)OCO3)on1	-7*	i	i	i	i	nt	nt	nt	nt	i	i	TRPC4 spec 2=i;TRPC4 spec=i;HEK293 MPD ctr 2-1=i;HEK293 MPD ctr-1=i
CCOC(=O)N1CCN(C(=O)c2ccc3nc(N4CCC(C)CC4)sc3c2)CC1	-12*	i	i	13*	i	114%*	i	21%*	i	113%*	160%*
CC(=O)c1ccccc1Oc1cc(NN2CCCCC2)c([N+](=O)[O-])cc1[N+](=O)[O-]	-6*	i	i	i	i	i	i	i	32%*	i	i
CN(c1ccc(C(=O)N/N=C/c2cccc([N+](=O)[O-])c2)cc1)S(=O)(=O)c1ccccc1	i	i	i	i	i	nt	nt	nt	nt	nt	nt
O=C(c1cccc(C(F)(F)F)c1)N1CCc2c([nH]c3ccccc23)C1C(F)(F)F (stereo unspecified)	i	i	i	i	i	nt	nt	nt	nt	nt	nt
COc1cc(/C=N/Nc2nncc3ccccc23)cc(OC)c1OC	-7.9*	i	i	i	i	nt	nt	nt	nt	i	i	TRPC4 spec 2=i;TRPC4 spec=-25%*;HEK293 MPD ctr 2-1=i;HEK293 MPD ctr-1=-458%*
CC[n+]1c(C)sc2c3ccsc3ccc21	-6.3*	i	i	i	i	-184%*	i	-32%*	i	i	i
Cn1cnc2c1c(=O)n(Cc1ccc(Cl)cc1Cl)c(=O)n2C	i	i	i	i	i	nt	nt	nt	nt	nt	nt
Cc1cccc(NC(=O)C(C)SCc2nc3sc4c(c3c(=O)[nH]2)CCCC4)n1 (stereo unspecified)	i	i	i	i	i	nt	nt	nt	nt	nt	nt

Source: PubChem BioAssay (Johns Hopkins Ion Channel Center)
